We go through 96 compounds from ChEMBL document CHEMBL4513216, “Probing the Open Global Health Chemical Diversity Library for Multistage-Active Starting Points for Next-Generation Antimalarials” (ACS Infect Dis, 2020).

The nature of this data set: Toxicity liver stage against HepG2, at 10uM. It counts as cell-based. Details: test concentration 10 uM, cell line HepG2-A16-CD81EGFP. Particulars: human, HepG2-A16-CD81EGFP cells; read-out: INHIBITION
In outline: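 Uninfected HepG2-A16-CD81EGFP cells, 3 × 10^3 per well, 1536-well, plated on prespotted compound at 10 μM final, parasite-free screening media added to match infected plates; puromycin 10 μM positive, DMSO 0.5% negative; run in parallel with 48 h PbLuc assay at 37 °C, 5% CO2; viability by CellTiter-Glo luminescence, normalized to controls.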
As to `CNC(=O)c1sccc1S(=O)(=O)Nc1ccc(C)cc1`, the cytotoxicity at 10 µM is 11.4%. The value for `CC(C)C(C(=O)NCC1CC1)n1cnc2cc(F)c(F)cc21` (stereo unspecified) was 3.26%. As for `CC(C)OCCS(=O)(=O)c1nccn1-c1cccc(F)c1`, the cytotoxicity at 10 µM is -3.3%. In the case of `Cn1cc(C[C@H]2[C@@H](O)CCN2C(=O)C2CC=CC2)cn1`, the cytotoxicity at 10 µM came to 5.6%. The value for `CCS(=O)(=O)N1CCC(NCC2CNc3cc(C)nn3C2)CC1` (stereo unspecified) was 0.286%; that for `Cc1cc(S(C)(=O)=O)c(C)c(S(=O)(=O)N2CCCCCC2)c1` was 14.1%. `CCc1nc(CCNC(=O)Nc2cccc(C(=O)NC)c2C)cs1`: the cytotoxicity at 10 µM is -11.2%. Next, `OCC1CCCCN1Cc1nc(Cc2cccc(F)c2)no1` (stereo unspecified): -137%.

For the compound `Cc1ncsc1C(=O)N(C)Cc1ccncc1`, the cytotoxicity at 10 µM was -0.524%. Next, `COc1ccccc1CC(=O)N1C[C@@H]2CC[C@H]1CN(Cc1cscn1)C2`: -1.87%; `COc1cccc(NC(C(N)=O)c2ccc(Br)cc2)c1` (stereo unspecified): 11.3%. Turning to `Cn1cc(CN2CCC3(CCCN(C(=O)c4cscn4)C3)C2)cn1` (stereo unspecified), the cytotoxicity at 10 µM turned out to be 1.71%. Next, `Cc1cnn(CCCNC(=O)NCCS(=O)(=O)Nc2ccccc2)c1`: 1.07%. The value for `CCC1CCCN(S(=O)(=O)c2cnn(C)c2)C1` (stereo unspecified) was 12.9%; that for `Cc1nc(C2CCN(S(C)(=O)=O)CC2)nc2c1CCC(=O)N2CC(C)C` was 3.44%; that for `O=C(c1ccno1)N1CC[C@@H]2O[C@H](COCCN3CCCC3)CC[C@@H]21` was -79.1%. Next, `COc1ccc(CN2CCOC3(CCCN(c4cnccn4)C3)C2)cc1` (stereo unspecified): 10.5%. Take `Cc1ccc(C(=O)NCCS(=O)(=O)Cc2ccccc2)c(=O)[nH]1`: the cytotoxicity at 10 µM is -5.96%. The value for `CCC(O)CN1CCN(C(=O)c2cnc3n[nH]c(C)c3c2)CC1` (stereo unspecified) was -5%; that for `CCCn1cc(NC(=O)c2ccc(S(=O)(=O)CC)cc2)ccc1=O` was 2.99%; that for `CN(C)Cc1cnc2n1CCN(Cc1ccsc1)CC2` was -10.4%. As for `CS(=O)(=O)N1C[C@@H]2CCN(C(=O)c3ccco3)[C@@H]2C1`, the cytotoxicity at 10 µM came to 10%. The value for `Cc1cnn(CCNCc2nccn2CC(F)(F)F)c1` was 6.51%; that for `Cc1cc(C)c(CNC(=O)C2COc3ccccc3C2)c(=O)[nH]1` (stereo unspecified) was -0.102%; that for `Cc1cc(C(F)(F)F)n2nc(C3CCN(S(C)(=O)=O)CC3)cc2n1` was 0.065%. Next, `FC(F)(F)C1CCc2nnc(CNCc3cccs3)n2C1` (stereo unspecified): 2.9%. On to `NC(=O)c1ccc(OCC(=O)N2CCCC2c2ccc[nH]2)cc1` (stereo unspecified), for which the cytotoxicity at 10 µM is -5.82%. Next, `O=c1cc(CN2CCCC2)nc2n1CCCN(Cc1ccoc1)C2`: -123%. Next, `CN(C)CC(=O)N1Cc2nc(C(=O)NCc3ccccc3)oc2C1`: -81.5%; `Cc1noc(C2CCCCN2C(=O)C2CCN(C(C)C)CC2)n1` (stereo unspecified): -4.62%.

Take `Cn1nc(C2CCCN(Cc3ccsc3)C2)c2nccnc21` (stereo unspecified): the cytotoxicity at 10 µM is -2.58%. The value for `CCCc1cc(C(=O)Nc2nc(SC)ns2)[nH]n1` was -19.3%; that for `Cc1noc(C2CN(S(C)(=O)=O)Cc3ccnn3C2)n1` (stereo unspecified) was 4.92%. The value for `O=C(CC1CN(Cc2ccccc2)CCO1)NC1CCCC1` (stereo unspecified) was -0.394%. Next, `CC(=O)N1CCO[C@@H]2CN(Cc3ccccc3Cl)C[C@@H]2C1`: -110%. With `CC1(C)[C@@H]2CC=C(CN3CCCn4nc(C(=O)O)cc4C3)[C@H]1C2`, the cytotoxicity at 10 µM is -40.8%. Next, `O=C(NC1CC1)C1CCN(Cn2nc(-c3ccccc3)oc2=O)CC1`: 15%. Next, `O=C(CCn1cncn1)NCC(c1ccco1)N1CCCCC1` (stereo unspecified): -2.97%; `CC(C)c1noc(CN2CCN(C(=O)c3cccc(F)c3)CC2)n1`: -4.27%; `O=C1COC2(CCN(C(=O)c3ccco3)CC2)CN1Cc1cccnc1`: 7.2%. The value for `CC(C1CC1)N(C(=O)NCCCn1nc2ccccn2c1=O)C1CC1` (stereo unspecified) was -21.4%; that for `COc1cc(CN(C)C(=O)Cc2c(C)nn(C)c2C)ccc1OC(F)F` was 39.2%. For `CC(=O)N1CCC(NC(=O)N2CCN(c3cnccn3)CC2)CC1`, the cytotoxicity at 10 µM was determined as 6.47%.

On to `CC(Cc1c(F)cccc1F)NC(=O)Nc1cnn(CC(N)=O)c1` (stereo unspecified), for which the cytotoxicity at 10 µM is -2.96%.

With `Cc1cccc(CNC(=O)Nc2ccc3c(c2)CCCC(=O)N3)c1`, the cytotoxicity at 10 µM is 2.33%. Next, `CC(=O)NCCC1CCN(c2nc(C(C)(C)C)nc3c2cnn3C)CC1`: -0.891%. The value for `Cc1csc(N2CCN(C(=O)CCC(=O)c3ccc(C)s3)CC2)n1` was -3.09%; that for `COCCN(Cc1ccsc1)C(=O)c1c(C)cc(C)[nH]c1=O` was -2.42%; that for `CCNc1c(NC(=O)C(C)(C)C)c(=O)oc2ccccc12` was -1.97%.

For the compound `CCn1nc(C)c2nc(C(C)C)nc(N3CCOCC3)c21`, the cytotoxicity at 10 µM stood at 2.88%. The value for `Cc1cc(C(=O)N2CCC(NC(=O)c3cccnc3)CC2)c(C)o1` was -2.44%.

Take `Cc1ccc(N2CC3(CCN(c4nccs4)C3)C2)nn1`: the cytotoxicity at 10 µM is -5.85%. The value for `Cc1ccc2c(c1)c(CNC(=O)C1CCN(C(=O)C3CC3)CC1)nn2C` was -0.687%. The value for `Nc1nccc(-c2cccc3ccnn23)n1` was -3.81%. Next, `CNC(=O)NC(=O)CCN1CCCC1c1nc(C2CCCCC2)co1` (stereo unspecified): 5.44%; `Cc1noc([C@]23COC[C@H]2CN(S(=O)(=O)N(C)C)C3)n1`: 10.9%; `O=C(O)c1cccnc1CN1CCCCC1CCc1cccs1` (stereo unspecified): 5.23%. Turning to `Cc1nc(Cn2cnc3c(c(Br)nn3C)c2=O)cs1`, the cytotoxicity at 10 µM is 8.84%. On to `O=C(NC1CC1)C1[C@H]2CN(Cc3ccc(-c4cc[nH]n4)s3)C[C@@H]12` (stereo partly specified), for which the cytotoxicity at 10 µM came to 6.27%. For the compound `O=C(c1ncccn1)N1C[C@H]2CCC[C@@]2(COCc2cccnc2)C1`, the cytotoxicity at 10 µM worked out at 1.83%. Take `COCCO[C@H]1CCN(c2ccc(C)nn2)[C@H]1Cc1cnn(C)c1`: the cytotoxicity at 10 µM came out at 2.5%. As for `CC(NC(=O)NCc1ccc(Cl)s1)c1ccccn1` (stereo unspecified), the cytotoxicity at 10 µM is 1.64%. The value for `Cc1noc(C)c1CN1CC[C@H]2[C@H]1CCN2CC1CCOCC1` was 2%; that for `Cc1cnn(CC2CCCCN2c2ncnc3ccccc23)c1` (stereo unspecified) was 8.24%; that for `Cc1ccc(NS(=O)(=O)c2ccc(C#N)cc2)c(CN(C)C)c1` was -8.51%. Next, `O=C(Cc1csc(-c2ccc(Cl)cc2)n1)NC(C(=O)O)c1ccccc1` (stereo unspecified): 4.91%; `CCOc1ccc(-c2ccnc(COc3ccccc3)n2)cc1C(=O)O`: -1.84%; `O=C(Cc1ccccc1O)NC1CCCN(c2ccccc2F)C1=O` (stereo unspecified): -13.7%. The value for `Cc1ccc2oc([C@H]3CCN(Cc4ccccc4)C3)nc2c1` was -6.75%. For `CCc1noc(CN2CCC(c3ccnn3CCO)CC2)n1`, the cytotoxicity at 10 µM is -11%.

In the case of `CN(C)c1nc(NCCc2ccnn2C)ncc1F`, the cytotoxicity at 10 µM is -9.83%. For the compound `CC(C)Cc1cc(C(=O)NCC(c2ccc(F)cc2)N(C)C)n(C)n1` (stereo unspecified), the cytotoxicity at 10 µM was -3.97%. The value for `Cc1cccc(CN2CC3(CCN(C(=O)N(C)C)CC3)OCC2=O)n1` was -3.88%; that for `CC(C)N1CCC(Nc2ccn(CCC#N)n2)C1=O` (stereo unspecified) was 15.7%. On to `O=C(c1ccc2c(c1)CCCC2)N1CCN(c2cnccn2)CC1`, for which the cytotoxicity at 10 µM is -1.95%. Next, `COCCN(Cc1cccs1)c1nc(CCN)nc2ccccc12`: 4.49%; `CN(C)c1ccc(C(=O)Nc2ccn(CCc3ccncc3)n2)cc1`: -4.59%; `N#Cc1ccc(OC2CCN(C(=O)c3ccc4c(c3)OCO4)CC2)nc1`: -14.7%.

On to `O=C(CCc1cccc(F)c1F)N1CCCC(n2cncn2)C1` (stereo unspecified), for which the cytotoxicity at 10 µM was -20.2%. Turning to `CCn1cc(NC(=O)C2CCN(CC(=O)NC3CCCC3)CC2)cn1`, the cytotoxicity at 10 µM was -6.52%. Next, `CCn1cc(NC(=O)NC2CCCc3c2cnn3CCO)cn1` (stereo unspecified): 5.04%. The value for `COc1cccc(-c2n[nH]cc2C(=O)NC(C)c2nc(C(C)C)no2)c1` (stereo unspecified) was -2.75%; that for `COc1cc(C(=O)NCc2ccc3c(c2)CCCN3C)cc(OC)c1Br` was -6.69%; that for `Cc1ccc2nc3n(c2c1)[C@@H](CNC(=O)c1ccncc1)COC3` was -3.61%. The value for `CC(C)(C)OC(=O)N1CCC(C(=O)NC2CCS(=O)(=O)C2)CC1` (stereo unspecified) was -6.81%; that for `OCC(CO)Nc1nc(C(F)F)nc2ccccc12` was 6.96%; that for `Cc1cc2ncc(CN(C)C)c(C3CCN(C)CC3)n2n1` was -1.19%. As to `CC(Nc1cccc(CN2CCOC2=O)c1)C(=O)Nc1cccc(F)c1` (stereo unspecified), the cytotoxicity at 10 µM is -9.16%.

Consider `Cc1cc(NC(=O)CN2CCCC2c2noc(C(C)C)n2)n(C)n1` (stereo unspecified), for which the cytotoxicity at 10 µM turned out to be 4.64%.

Regarding `CNC(=O)C1Cn2ccnc2C2(CCN(CCF)CC2)O1` (stereo unspecified), the cytotoxicity at 10 µM is -12.6%. The value for `CCS(=O)(=O)N1CCc2ccc(NC(=O)Nc3cccc(SC)c3)cc21` was 37.7%.

Consider `O=C1COC2(CCN(S(=O)(=O)C3CC3)CC2)CN1c1ccsc1`, for which the cytotoxicity at 10 µM was 6.12%.

As for `C=C(C)CN1CCC(NC(=O)Nc2ccc(F)c(C(=O)NC)c2)CC1`, the cytotoxicity at 10 µM is 5.58%.

Take `O=C(CCc1ccccc1)N1CCn2cc(Cn3cncn3)nc2C1`: the cytotoxicity at 10 µM was -0.881%. As to `N#Cc1cc(S(N)(=O)=O)ccc1N1CCN(c2ccccc2)CC1`, the cytotoxicity at 10 µM was -3.54%. Next, `O=C(Nc1ccccc1)N1CC(C(=O)N2CCCC2)C2(CCOCC2)C1` (stereo unspecified): -82.4%.
